Among the data in ChEMBL document CHEMBL1127514, “Retinobenzoic acids. 6. Retinoid antagonists with a heterocyclic ring” (1994) are EC50, Relative activity and ED50 values, retold here.

Active and inactive are the calls of the source. The rule behind the calls is not given here.

The subject of assay [1] is HL-60. Kind of assay: The ability to induce differentiation of human promyelocytic leukemia cell line HL-60 to mature granulocytes was determined by nitro blue tetrazolium (NBT) reduction assay. The format is functional. As to conditions: read-out: ED50 (the source's name). The essentials: (§1)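 HL-60 cells grown in RPMI1640 with 5% FCS and antibiotics were seeded at about 8×10^4 cells/mL. Compounds were added from 2 mM ethanol stocks (final ethanol below 0.5%; ethanol-only controls) and cells incubated 4 days. Percent differentiated cells was scored by NBT reduction (0.2% NBT plus TPA 200 ng/mL, 20 min, 37 °C; formazan-positive cells counted, minimum 200 cells). Assays were run at least twice, and ED50 was obtained by the van der Waerden method.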

The subject of assay [2] is HL-60. Kind of assay: The ability to induce differentiation of human promyelocytic leukemia cell line HL-60 to mature granulocytes relative to retinoic acid was determined by nitro blue tetrazolium (NBT) reduction assay. The format is functional. The essentials: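 HL-60 cells in RPMI1640 with 5% FCS, 37 °C, 5% CO2, seeded at about 8×10^4 cells/mL. Compounds were added from 2 mM ethanol stocks (final ethanol below 0.5%) and cells incubated 4 days. NBT reduction (0.2% NBT, TPA 200 ng/mL, 20 min, 37 °C) was scored on ≥200 cells. ED50 was calculated by van der Waerden; the value is the retinoic acid ED50 divided by the compound ED50 from concurrent runs, ×100.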

The test system of assay [3] is HL-60. Put plainly: The ability to induce differentiation of human promyelocytic leukemia cell line HL-60 to mature granulocytes was determined by nitro blue tetrazolium (NBT) reduction assay; Inactive. The format is functional, cell-based. The method, boiled down: as §1

As to `CCn1c(-c2ccc(C(=O)O)cc2)nc2cc3c(cc21)C(C)(C)CCC3(C)C`, the EC50 in assay [1] worked out at 0.046 µM. In assay [2], this compound yielded a Relative activity of 4.9.
In the same order, the values of `CN1C(=O)CC(c2ccc(C(=O)O)cc2)=Nc2cc3c(cc21)C(C)(C)CCC3(C)C` are 0.53 µM and 0.43.
As to `CC1(C)CCC(C)(C)c2cc3c(cc21)NC(=O)CN(c1ccc(C(=O)O)cc1)C3=O`, in assay [3], the ED50 result was “inactive”.
As to `CC1(C)CCC(C)(C)c2cc3[nH]c(-c4ccc(C(=O)O)cc4)nc3cc21`, the EC50 in assay [1] was 0.32 µM. In assay [2], this compound gave a Relative activity of 0.7.
With `CC1=C(/C=C/C(C)=C/C=C/C(C)=C/C(=O)O)C(C)(C)CCC1` [TRETINOIN], in assay [1], the EC50 is 0.0024 µM. Moreover, the Relative activity in assay [2] came out at 100.
In the case of `CC1(C)CCC(C)(C)c2cc3c(cc21)Nc1ccccc1C(c1ccc(C(=O)O)cc1)N3` (stereo unspecified), the EC50 in assay [1] is more than 10 µM. In assay [2], this compound returned a Relative activity of less than 0.01.
For the compound `CC1(C)CCC(C)(C)c2cc3c(cc21)nc(-c1ccc(C(=O)O)cc1)n3-c1ccccc1`, the ED50 result in assay [3] is “inactive”.
Same read-out and setting: the entry for `CN1c2cc3c(cc2N=C(c2ccc(C(=O)O)cc2)c2ccccc21)C(C)(C)CCC3(C)C` is “inactive”; for `CC1(C)CCC(C)(C)c2cc3c(cc21)nc(-c1ccc(C(=O)O)cc1)n3Cc1ccccc1` it is “inactive”.
In the case of `Cn1c(-c2ccc(C(=O)O)cc2)nc2cc3c(cc21)C(C)(C)CCC3(C)C`, in assay [1], the EC50 was 0.0034 µM. The Relative activity in assay [2] was 65.
Take `CC1(C)CCC(C)(C)c2cc(NC(=O)c3ccc(C(=O)O)cc3)ccc21` [TAMIBAROTENE]: in assay [1], the EC50 was 0.00079 µM. The Relative activity in assay [2] is 350.
Consider `CC1(C)CCC(C)(C)c2cc3c(cc21)N=C(c1ccc(C(=O)O)cc1)CC(=O)N3`, for which the ED50 entry in assay [3] was “inactive”.
With `CC(C)n1c(-c2ccc(C(=O)O)cc2)nc2cc3c(cc21)C(C)(C)CCC3(C)C`, the EC50 in assay [1] was more than 10 µM. The same compound returned a Relative activity in assay [2] of less than 0.01.
